Results: ChEMBL document CHEMBL5724801, “EUbOPEN Chemogenomics Library - Multiplex” (2024)
“And” between values parts separate entries of the source, which are not always exact repeats. Equal entries are not always repeated.

Test system: HEK-293T
Experiment: Multiplex assay against HEK293T
Format: toxicity, cell-based
Conditions: human
Summary of the method: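 Imaging took place on a CQ1 microscope at 37°C and 5% CO2 once compound had been added to live cells stained at seeding with Hoechst33342, BioTracker Green Microtubule Cytoskeleton Dye, MitoTracker Red and Annexin V Alexa Fluor 680. CellPathfinder machine-learning gating classed cells as Hoechst high-intensity objects or normal cells, classed normal cells as having healthy, pyknosed or fragmented nuclei, and classed pyknosed cells as mitotic or apoptotic. Tubulin, mitochondrial-mass and membrane-permeability phenotypes are per cents of the healthy-nucleus cells.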

[1] = 12 h, 1 µM, compound concentration 1 uM
[2] = 12 h, 10 µM, compound concentration 10 uM
[3] = 24 h, 1 µM, compound concentration 1 uM
[4] = 24 h, 10 µM, compound concentration 10 uM
[5] = 48 h, 1 µM, compound concentration 1 uM
[6] = 48 h, 10 µM, compound concentration 10 uM

With `Cl.c1ccc2c(c1)CCC[C@H]2Nc1nc2ccccc2[nH]1` the “Population Apoptotic (%)” value [1] was 12.41% and 9.85%, the “Population Fragmented Nuclei (%)” value [1] was 1.91% and 2.52% and the “Population Hoechst High Intensity Objects (%)” value [1] was 0.95% and 0.62%. For the same compound, the “Population Membrane Permeable-Phenotype (%)” value [1] was 0.58% and 0%, the “Population Mitotic Cells (%)” value [1] was 87.59% and 90.15% and the “Population Normal (%)” value [1] was 99.05% and 99.38%. The “Population Pyknosed Nuclei (%)” value [1] was 43.63% and 83.02%, the “Total Cell Count” value [1] was 317 and 160 and the “Population Apoptotic (%)” value [2] was 7.19% and 13.79%. For the same compound, the “Population Fragmented Nuclei (%)” value [2] was 2.56% and 5.8%, the “Population Hoechst High Intensity Objects (%)” value [2] was 0.57% and 0% and the “Population Membrane Permeable-Phenotype (%)” value [2] was 0%. The “Population Mitotic Cells (%)” value [2] was 92.81% and 86.21%, the “Population Normal (%)” value [2] was 99.43% and 100% and the “Population Pyknosed Nuclei (%)” value [2] was 47.58% and 84.06%. The “Total Cell Count” value [2] was 353 and 138, the “Population Apoptotic (%)” value [3] was 15.19% and 12.5% and the “Population Fragmented Nuclei (%)” value [3] was 2.28% and 0.59%. For the same compound, the “Population Healthy Nuclei (%)” value [3] was 64.94% and 28.82%, the “Population Hoechst High Intensity Objects (%)” value [3] was 0% and the “Population Membrane Permeable-Phenotype (%)” value [3] was 1.6% and 2.04%. The “Population Mitotic Cells (%)” value [3] was 84.81% and 87.5%, the “Population Normal (%)” value [3] was 100% and the “Population Pyknosed Nuclei (%)” value [3] was 32.78% and 70.59%. For the same compound, the “Population Tubulin-Different-Phenotype (%)” value [3] was 15.97% and 10.2%, the “Total Cell Count” value [3] was 482 and 170 and the “Population Apoptotic (%)” value [4] was 10.9% and 23.53%. The “Population Fragmented Nuclei (%)” value [4] was 2.57% and 5.7%, the “Population Hoechst High Intensity Objects (%)” value [4] was 0% and the “Population Membrane Permeable-Phenotype (%)” value [4] was 2.68% and 0%. The “Population Mitochondria Different-Phenotype (%)” value [4] was 18.75% and 10%, the “Population Mitotic Cells (%)” value [4] was 89.1% and 76.47% and the “Population Normal (%)” value [4] was 100%. For the same compound, the “Population Pyknosed Nuclei (%)” value [4] was 30.89% and 75.32%, the “Population Tubulin-Different-Phenotype (%)” value [4] was 23.81% and 10% and the “Population Apoptotic (%)” value [5] was 8.15% and 21.05%. The “Population Fragmented Nuclei (%)” value [5] was 2.18% and 2.63%, the “Population Healthy Nuclei (%)” value [5] was 84.41% and 64.04% and the “Population Hoechst High Intensity Objects (%)” value [5] was 0% and 0.44%. The “Population Membrane Permeable-Phenotype (%)” value [5] was 3.88% and 2.74%, the “Population Mitochondria Different-Phenotype (%)” value [5] was 18.59% and 17.81% and the “Population Mitotic Cells (%)” value [5] was 91.85% and 78.95%. For the same compound, the “Population Normal (%)” value [5] was 100% and 99.56%, the “Population Pyknosed Nuclei (%)” value [5] was 13.41% and 33.33% and the “Population Fragmented Nuclei (%)” value [6] was 2.01% and 3.85%. For the same compound, the “Population Healthy Nuclei (%)” value [6] was 79.3% and 55.49%, the “Population Hoechst High Intensity Objects (%)” value [6] was 0.32% and 0% and the “Population Membrane Permeable-Phenotype (%)” value [6] was 5.99% and 1.98%. The “Population Mitochondria Different-Phenotype (%)” value [6] was 26.23% and 33.66%, the “Population Mitotic Cells (%)” value [6] was 94.35% and 78.38% and the “Population Normal (%)” value [6] was 99.68% and 100%. For the same compound, the “Population Pyknosed Nuclei (%)” value [6] was 18.69% and 40.66%.

In the case of `CC(=O)NCCc1c(Cc2ccccc2)[nH]c2ccccc12` [LUZINDOLE], the “Population Apoptotic (%)” value [1] is reported as 38% and 43%, the “Population Fragmented Nuclei (%)” value [1] is reported as 7% and 5% and the “Population Healthy Nuclei (%)” value [1] is reported as 79% and 80%. The “Population Hoechst High Intensity Objects (%)” value [1] was 11% and 8%, the “Population Membrane Permeable-Phenotype (%)” value [1] was 0% and the “Population Mitochondria Different-Phenotype (%)” value [1] was 54% and 68%. For the same compound, the “Population Mitotic Cells (%)” value [1] was 61% and 56%, the “Population Normal (%)” value [1] was 88% and 91% and the “Population Pyknosed Nuclei (%)” value [1] was 12% and 13%. For the same compound, the “Population Tubulin-Different-Phenotype (%)” value [1] was 39% and 27%, the “Total Cell Count” value [1] was 412 and 304 and the “Population Apoptotic (%)” value [2] was 37% and 53%. For the same compound, the “Population Fragmented Nuclei (%)” value [2] was 8% and 5%, the “Population Healthy Nuclei (%)” value [2] was 77% and 80% and the “Population Hoechst High Intensity Objects (%)” value [2] was 10% and 9%. The “Population Membrane Permeable-Phenotype (%)” value [2] was 0%, the “Population Mitochondria Different-Phenotype (%)” value [2] was 61% and 72% and the “Population Mitotic Cells (%)” value [2] was 62% and 46%. For the same compound, the “Population Normal (%)” value [2] was 89% and 90%, the “Population Pyknosed Nuclei (%)” value [2] was 14% and the “Population Tubulin-Different-Phenotype (%)” value [2] was 45% and 35%. The “Total Cell Count” value [2] was 379 and 315, the “Population Apoptotic (%)” value [3] was 20% and 40% and the “Population Fragmented Nuclei (%)” value [3] was 12% and 7%. The “Population Healthy Nuclei (%)” value [3] was 75% and 82%, the “Population Hoechst High Intensity Objects (%)” value [3] was 7% and 8% and the “Population Membrane Permeable-Phenotype (%)” value [3] was 0%. For the same compound, the “Population Mitochondria Different-Phenotype (%)” value [3] was 33% and 45%, the “Population Mitotic Cells (%)” value [3] was 80% and 60% and the “Population Normal (%)” value [3] was 92% and 91%. The “Population Pyknosed Nuclei (%)” value [3] was 11% and 10%, the “Population Tubulin-Different-Phenotype (%)” value [3] was 26% and 18% and the “Total Cell Count” value [3] was 546 and 379. For the same compound, the “Population Apoptotic (%)” value [4] was 40% and 28%, the “Population Fragmented Nuclei (%)” value [4] was 9% and 11% and the “Population Healthy Nuclei (%)” value [4] was 81% and 77%. The “Population Hoechst High Intensity Objects (%)” value [4] was 10% and 11%, the “Population Membrane Permeable-Phenotype (%)” value [4] was 1% and 0% and the “Population Mitochondria Different-Phenotype (%)” value [4] was 40% and 58%. For the same compound, the “Population Mitotic Cells (%)” value [4] was 60% and 71%, the “Population Normal (%)” value [4] was 89% and 88% and the “Population Pyknosed Nuclei (%)” value [4] was 8% and 11%. For the same compound, the “Population Tubulin-Different-Phenotype (%)” value [4] was 32% and 24%, the “Total Cell Count” value [4] was 502 and 388 and the “Population Apoptotic (%)” value [5] was 24% and 46%. For the same compound, the “Population Fragmented Nuclei (%)” value [5] was 16% and 12%, the “Population Healthy Nuclei (%)” value [5] was 78% and 82% and the “Population Hoechst High Intensity Objects (%)” value [5] was 3% and 6%. For the same compound, the “Population Membrane Permeable-Phenotype (%)” value [5] was 1% and 0%, the “Population Mitochondria Different-Phenotype (%)” value [5] was 16% and 23% and the “Population Mitotic Cells (%)” value [5] was 75% and 53%. The “Population Normal (%)” value [5] was 96% and 93%, the “Population Pyknosed Nuclei (%)” value [5] was 5% and the “Population Tubulin-Different-Phenotype (%)” value [5] was 12% and 13%. For the same compound, the “Total Cell Count” value [5] was 965 and 522, the “Population Apoptotic (%)” value [6] was 27% and 36% and the “Population Fragmented Nuclei (%)” value [6] was 13% and 11%. For the same compound, the “Population Healthy Nuclei (%)” value [6] was 79% and 82%, the “Population Hoechst High Intensity Objects (%)” value [6] was 9% and 6% and the “Population Membrane Permeable-Phenotype (%)” value [6] was 0%. The “Population Mitochondria Different-Phenotype (%)” value [6] was 27% and 32%, the “Population Mitotic Cells (%)” value [6] was 72% and 63% and the “Population Normal (%)” value [6] was 90% and 93%. For the same compound, the “Population Pyknosed Nuclei (%)” value [6] was 7% and 5%, the “Population Tubulin-Different-Phenotype (%)” value [6] was 17% and 19% and the “Total Cell Count” value [6] was 742 and 573.
